This passage reports MIC, Ratio and inhibition results from ChEMBL document CHEMBL1828603, “Synthesis, antimicrobial activity and possible mechanism of action of 9-bromo-substituted indolizinoquinoline-5,12-dione derivatives” (2011).

In brackets after ≈: the same amount, converted by molar mass. Activity calls are given as the source filed them. The rule behind the calls is not given here.

The test system of assay [1] is Escherichia coli. Nature of the assay: Antimicrobial activity against Escherichia coli ATCC 25922 by broth microdilution method. In kind it is functional. Summed up:
(§1)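 Two-fold broth microdilution in Mueller-Hinton broth. Compound in DMSO added to bacterial culture at 5 × 10^5 cells/ml, starting at 64 µg/ml, then serially doubled down. Incubated at 37 °C overnight and read as OD600. MIC taken as the minimum inhibitory concentration, obtained in at least two independent experiments.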

Assay [2] deals with Pseudomonas aeruginosa. As to the kind of experiment: Antimicrobial activity against Pseudomonas aeruginosa ATCC 27853 by broth microdilution method. In kind it is functional. Summed up: as §1
The subject of assay [3] is Salmonella enterica subsp. enterica serovar Paratyphi B. Nature of the assay: Antimicrobial activity against Salmonella paratyphi B CMCC 50094 by broth microdilution method. In kind it is functional. In outline: (§2)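 Two-fold serial dilution in Mueller-Hinton broth, starting at 64 µg/ml. Compound was added as a DMSO solution to bacterial culture at 5 × 10^5 cells/ml, then double-diluted. Plates were incubated overnight at 37 °C and OD600 was read. MIC was taken from at least two independent experiments.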
(In general: In broth dilution the organism is exposed to a series of concentrations in liquid medium.)

Assay [4] relates to Streptococcus. Nature of the assay: Antimicrobial activity against hemolytic Streptococcus Group B CMCC 32210 by broth microdilution method. It counts as functional. Summed up:
as §1

Assay [5] relates to Staphylococcus aureus. Nature of the assay: Antimicrobial activity against Staphylococcus aureus ATCC 25923 by broth microdilution method. In kind it is functional. Summed up:
as §1

For assay [6], the system named is Staphylococcus epidermidis. As to the kind of experiment: Antimicrobial activity against Staphylococcus epidermidis ATCC 12228 by broth microdilution method. It counts as functional. In outline:
as §1

Assay [7] has as its system Enterococcus faecalis. As to the kind of experiment: Antimicrobial activity against Enterococcus faecalis ATCC 29212 by broth microdilution method. In kind it is functional. In outline:
as §1

Assay [8] concerns Staphylococcus aureus. Nature of the assay: Antimicrobial activity against methicillin-resistant Staphylococcus aureus ATCC 43300 by broth microdilution method. It counts as functional. In outline:
as §2

For assay [9], the system named is Candida albicans. Nature of the assay: Antifungal activity against Candida albicans ATCC 10231 by broth microdilution method. In kind it is functional.
In assay [10] the test system is Staphylococcus aureus. Nature of the assay: Ratio of MIC for vancomycin to compound for methicillin-resistant Staphylococcus aureus ATCC 43300 by broth microdilution method. In kind it is functional.
For assay [11], the system named is Staphylococcus aureus. Nature of the assay: Antimicrobial activity against methicillin-resistant Staphylococcus aureus isolate 72754 by broth microdilution method. In kind it is functional. Summed up: (§3)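 MRSA clinical isolates from Guangzhou Liuhuaqiao Hospital, China. Tested by two-fold broth dilution in Mueller-Hinton broth from a top concentration of 64 µg/ml. Compound in DMSO was added to culture at 5 × 10^5 cells/ml and serially halved. Plates were incubated at 37 °C overnight with OD600 read-out. MIC came from ≥2 independent experiments.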

For assay [12], the system named is Staphylococcus aureus. Nature of the assay: Antimicrobial activity against methicillin-resistant Staphylococcus aureus isolate 071843 by broth microdilution method. In kind it is functional. Summed up:
as §3

In assay [13] the test system is Staphylococcus aureus. As to the kind of experiment: Antimicrobial activity against methicillin-resistant Staphylococcus aureus isolate 82731 by broth microdilution method. In kind it is functional. In outline: as §3
Assay [14] has as its system Staphylococcus aureus. Nature of the assay: Antimicrobial activity against methicillin-resistant Staphylococcus aureus isolate 071429 by broth microdilution method. It counts as functional. In outline:
as §3

Assay [15] has as its system Staphylococcus aureus. As to the kind of experiment: Antimicrobial activity against methicillin-resistant Staphylococcus aureus isolate 83160 by broth microdilution method. It counts as functional. In outline: as §3
Assay [16] relates to Staphylococcus aureus. As to the kind of experiment: Antimicrobial activity against methicillin-resistant Staphylococcus aureus isolate 82896 by broth microdilution method. It counts as functional. In outline:
as §3

Assay [17] has as its system Staphylococcus aureus. Nature of the assay: Antimicrobial activity against methicillin-resistant Staphylococcus aureus isolate 82924 by broth microdilution method. It counts as functional. In outline: as §3
The test system of assay [18] is Escherichia coli. As to the kind of experiment: Inhibition of Escherichia coli DNA gyrase supercoiling activity using pHOT1 DNA as substrate at 1 uM after 60 mins by agarose gel electrophoretic analysis. In outline: (§4)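 Supercoiling assay with 1 U DNA gyrase (E. coli or S. aureus) and 0.5 µg relaxed pHOT1 DNA in Tris–HCl pH 7.5 buffer (KCl, MgCl2, DTT, spermidine, 1 mM ATP, glycerol, BSA), ± compound, 37 °C for 60 min. Stopped with proteinase K, run on 1% agarose in TAE at 3 V/cm, stained with Gel Red and imaged under UV.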

Assay [19] concerns Escherichia coli. Nature of the assay: Inhibition of Escherichia coli DNA gyrase supercoiling activity using pHOT1 DNA as substrate at 100 uM after 60 mins by agarose gel electrophoretic analysis. In outline: as §4
In assay [20] the target is DNA gyrase (Staphylococcus aureus) (UniProt P0A0K8+P20831). Nature of the assay: Inhibition of Staphylococcus aureus DNA gyrase supercoiling activity using pHOT1 DNA as substrate at 125 uM after 60 mins by agarose gel electrophoretic analysis. In kind it is protein-complex assay. Summed up:
as §4

The test system of assay [21] is Staphylococcus aureus. As to the kind of experiment: Inhibition of Staphylococcus aureus topoisomerase 4-mediated relaxation of supercoiled pBR322 DNA at 1 uM after 30 mins by agarose gel electrophoretic analysis. In outline:
(§5)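 Relaxation assay with 1 U Topo IV and 0.5 µg supercoiled pBR322 DNA in HEPES–KOH pH 7.6 buffer (potassium glutamate, magnesium acetate, DTT, 1 mM ATP, BSA), 37 °C for 30 min. Stopped with chloroform/iso-amyl alcohol (24:1), then run on 1% agarose gel in TAE at 5 V/cm.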

Assay [22] relates to Staphylococcus aureus. Nature of the assay: Inhibition of Staphylococcus aureus topoisomerase 4-mediated relaxation of supercoiled pBR322 DNA at 25 uM after 30 mins by agarose gel electrophoretic analysis. Summed up:
as §5

Assay [23] has as its system Escherichia coli. Nature of the assay: Inhibition of Escherichia coli topoisomerase 4-mediated relaxation of supercoiled pBR322 DNA at 125 uM after 30 mins by agarose gel electrophoretic analysis. In outline:
as §5

The test system of assay [24] is Escherichia coli. Nature of the assay: Inhibition of Escherichia coli topoisomerase 4 assessed as decatenation of kDNA at 25 uM after 30 mins by electrophoresis. In outline: (§6)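 Decatenation assay with 1 U Topo IV and 200 ng catenated kDNA in HEPES–KOH pH 7.6 buffer (potassium glutamate, magnesium acetate, DTT, 1 mM ATP, BSA), 37 °C for 30 min. Stopped with chloroform/iso-amyl alcohol (24:1), then run on 1% agarose gel in TAE at 10 V/cm.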

Assay [25] relates to Staphylococcus aureus. As to the kind of experiment: Inhibition of Staphylococcus aureus topoisomerase 4 assessed as decatenation of kDNA at 125 uM after 30 mins by electrophoresis. In outline: as §6
In assay [26] the test system is Escherichia coli. As to the kind of experiment: Antimicrobial activity against Escherichia coli ATCC 25922 by two fold microdilution method. In kind it is functional. Summed up: as §1
Assay [27] has as its system Salmonella enterica subsp. enterica serovar Paratyphi B. Nature of the assay: Antimicrobial activity against Salmonella paratyphi B CMCC 50094 by two fold microdilution method. In kind it is functional. In outline: as §2
The subject of assay [28] is Pseudomonas aeruginosa. As to the kind of experiment: Antimicrobial activity against Pseudomonas aeruginosa ATCC 27853 by two fold microdilution method. In kind it is functional. Summed up:
as §1

In assay [29] the test system is Streptococcus. As to the kind of experiment: Antimicrobial activity against hemolytic Streptococcus Group B CMCC 32210 by two fold microdilution method. In kind it is functional. Summed up:
as §1

Assay [30] has as its system Staphylococcus aureus. As to the kind of experiment: Antimicrobial activity against Staphylococcus aureus ATCC 25923 by two fold microdilution method. It counts as functional. Summed up: as §2
Assay [31] has as its system Staphylococcus epidermidis. Nature of the assay: Antimicrobial activity against Staphylococcus epidermidis ATCC 12228 by two fold microdilution method. It counts as functional. Summed up: as §1
In assay [32] the test system is Enterococcus faecalis. As to the kind of experiment: Antimicrobial activity against Enterococcus faecalis ATCC 29212 by two fold microdilution method. In kind it is functional. Summed up:
as §1

Assay [33] relates to Candida albicans. Nature of the assay: Antifungal activity against Candida albicans ATCC 10231 by two fold microdilution method. In kind it is functional.
Assay [34] deals with Staphylococcus aureus. Nature of the assay: Antimicrobial activity against methicillin-resistant Staphylococcus aureus ATCC 43300 by two fold microdilution method. It counts as functional. In outline: as §2
Assay [35] concerns Staphylococcus aureus. Nature of the assay: Antimicrobial activity against methicillin-resistant Staphylococcus aureus isolate 80754 by broth microdilution method. It counts as functional. In outline:
as §3

For assay [36], the system named is Staphylococcus aureus. As to the kind of experiment: Antimicrobial activity against methicillin-resistant Staphylococcus aureus isolate 7365 by broth microdilution method. It counts as functional. Summed up:
as §3

In assay [37] the test system is Staphylococcus aureus. As to the kind of experiment: Antimicrobial activity against methicillin-resistant Staphylococcus aureus isolate 0441 by broth microdilution method. It counts as functional. In outline: as §3
In assay [38] the test system is Staphylococcus aureus. As to the kind of experiment: Antimicrobial activity against methicillin-resistant Staphylococcus aureus isolate 071410 by broth microdilution method. In kind it is functional. In outline: as §3
The subject of assay [39] is Escherichia coli. To be noted: 1 to 125 uM.

Chain of DNA gyrase (Staphylococcus aureus) (P0A0K8 2-644 limits assumed): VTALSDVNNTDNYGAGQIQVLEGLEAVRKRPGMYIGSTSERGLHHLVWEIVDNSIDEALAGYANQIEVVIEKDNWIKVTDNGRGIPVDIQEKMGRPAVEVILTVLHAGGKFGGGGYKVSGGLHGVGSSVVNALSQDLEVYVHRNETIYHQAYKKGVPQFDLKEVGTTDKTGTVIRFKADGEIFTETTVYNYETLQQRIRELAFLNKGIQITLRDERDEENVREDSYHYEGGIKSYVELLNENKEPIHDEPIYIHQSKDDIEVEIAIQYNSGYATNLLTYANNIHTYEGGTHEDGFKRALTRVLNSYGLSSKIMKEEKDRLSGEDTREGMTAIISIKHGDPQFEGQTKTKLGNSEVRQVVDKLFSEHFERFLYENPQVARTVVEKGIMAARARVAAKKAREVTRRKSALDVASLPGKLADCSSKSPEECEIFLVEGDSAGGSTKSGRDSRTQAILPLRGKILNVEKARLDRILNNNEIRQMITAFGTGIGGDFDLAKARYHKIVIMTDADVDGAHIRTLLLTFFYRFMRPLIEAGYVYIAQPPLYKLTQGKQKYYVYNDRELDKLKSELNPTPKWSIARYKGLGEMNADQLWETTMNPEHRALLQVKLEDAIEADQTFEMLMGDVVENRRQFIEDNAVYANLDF
Chain of DNA gyrase (Staphylococcus aureus) (P20831 whole entry partner): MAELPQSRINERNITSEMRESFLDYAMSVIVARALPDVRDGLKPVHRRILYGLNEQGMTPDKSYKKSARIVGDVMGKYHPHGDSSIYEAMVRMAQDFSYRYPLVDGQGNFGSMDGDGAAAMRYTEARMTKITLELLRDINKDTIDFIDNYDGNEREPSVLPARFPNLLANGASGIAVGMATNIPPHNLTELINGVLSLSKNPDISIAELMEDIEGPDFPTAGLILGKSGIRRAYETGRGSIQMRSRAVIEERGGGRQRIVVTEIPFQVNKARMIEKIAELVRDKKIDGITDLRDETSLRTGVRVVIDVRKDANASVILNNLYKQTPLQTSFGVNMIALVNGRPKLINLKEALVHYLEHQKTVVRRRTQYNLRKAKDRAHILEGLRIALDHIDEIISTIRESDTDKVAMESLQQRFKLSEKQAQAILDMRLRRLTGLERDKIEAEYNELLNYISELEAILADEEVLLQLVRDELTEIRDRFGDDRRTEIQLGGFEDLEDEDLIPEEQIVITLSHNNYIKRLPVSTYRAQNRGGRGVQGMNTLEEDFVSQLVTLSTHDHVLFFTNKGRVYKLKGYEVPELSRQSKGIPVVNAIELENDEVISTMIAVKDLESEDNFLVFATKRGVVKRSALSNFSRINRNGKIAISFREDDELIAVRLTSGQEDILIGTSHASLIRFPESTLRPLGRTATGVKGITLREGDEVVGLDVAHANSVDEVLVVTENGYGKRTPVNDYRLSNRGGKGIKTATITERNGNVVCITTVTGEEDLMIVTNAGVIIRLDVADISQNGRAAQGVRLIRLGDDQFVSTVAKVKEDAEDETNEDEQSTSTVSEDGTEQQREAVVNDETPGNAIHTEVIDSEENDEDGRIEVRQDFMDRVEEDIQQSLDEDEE

Usually MIC stands for the least concentration at which growth counts as inhibited. Read a low MIC as inhibition by little substance. Regarding `O=C1c2cccnc2C(=O)c2c1c(C(=O)OCCF)c1ccc(Br)cn21`, the minimum inhibitory concentration (MIC) against Escherichia coli [1] is over 64 µg/mL; against Pseudomonas aeruginosa [2], over 64 µg/mL; in [3], over 64 µg/mL; against Streptococcus [4], 0.031 µg/mL (≈ 0.0743 µM); with Staphylococcus aureus [5], 0.031 µg/mL (≈ 0.0743 µM); in assay [6] it was 0.016 µg/mL (≈ 0.0384 µM). The MIC in the assay with Enterococcus faecalis [7] is 0.016 µg/mL (≈ 0.0384 µM); in the assay on Staphylococcus aureus [8], 0.063 µg/mL (≈ 0.151 µM); in the assay on Candida albicans [9] it was over 64 µg/mL. Also, in the assay on Staphylococcus aureus [10], the Ratio worked out at 16.
By inhibition is commonly meant the share of the control response that was lost under treatment. `CCOC(=O)c1c2c(n3cc(Br)ccc13)C(=O)c1ncccc1C2=O`: the minimal inhibitory concentration (MIC) against Staphylococcus aureus [11] is 0.016 µg/mL (≈ 0.0401 µM); against Staphylococcus aureus [12], 0.016 µg/mL (≈ 0.0401 µM); against Staphylococcus aureus [13], 0.016 µg/mL (≈ 0.0401 µM); in the assay on Staphylococcus aureus [14] it was 0.016 µg/mL (≈ 0.0401 µM); against Staphylococcus aureus [15] it was 0.016 µg/mL (≈ 0.0401 µM); in the assay with Staphylococcus aureus [16], 0.032 µg/mL (≈ 0.0802 µM). In addition, the MIC against Staphylococcus aureus [17] was 0.032 µg/mL (≈ 0.0802 µM); with Escherichia coli [26] it was over 64 µg/mL; in [27] it was 64 µg/mL (≈ 160 µM); with Pseudomonas aeruginosa [28], over 64 µg/mL; in the assay with Streptococcus [29] it was 0.031 µg/mL (≈ 0.0777 µM); against Staphylococcus aureus [30] it was 0.063 µg/mL (≈ 0.158 µM). In addition, the MIC in assay [31] is 0.063 µg/mL (≈ 0.158 µM); with Enterococcus faecalis [32], 0.016 µg/mL (≈ 0.0401 µM); against Candida albicans [33], over 64 µg/mL; in the assay with Staphylococcus aureus [34] it was 0.063 µg/mL (≈ 0.158 µM); with Staphylococcus aureus [35], 0.063 µg/mL (≈ 0.158 µM); in the assay on Staphylococcus aureus [36], 0.063 µg/mL (≈ 0.158 µM). Also, the MIC against Staphylococcus aureus [37] and against Staphylococcus aureus [38] was 0.032 µg/mL (≈ 0.0802 µM) each time. Moreover, the figures for the inhibition with Escherichia coli [18], in the assay on Escherichia coli [19] and with Staphylococcus aureus [25] were 78%, 98% and 84%, respectively. The inhibition result (in assay [20]; in the assay with Escherichia coli [23]) was “inactive” throughout. Besides, the inhibition result with Staphylococcus aureus [21], in the assay with Staphylococcus aureus [22] and in the assay on Escherichia coli [24] was “Active” throughout. Also, in the assay with Staphylococcus aureus [10], the Ratio is reported as 16.
For `O=C(O)c1cn(C2CC2)c2cc(N3CCNCC3)c(F)cc2c1=O`, the inhibition entry in assay [20] was “inactive”. The inhibition entry with Staphylococcus aureus [21], in the assay on Escherichia coli [24] and in the assay on Escherichia coli [39] was “Active” in each case.
